What was measured:
Quadruplex DNA [1] = assay: Stabilization of G-quadruplex c-KIT1 5-FAM-GGGAGGGCGCTGGGAGGAGGG-TAMRA-3 (unknown origin) assessed as change in melting temperature at 10 uM incubated for 1 hr in dark condition by FRET-based melting assay; type: nucleic-acid assay
Outline: (§1)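 FRET melting of dual-fluorophore (FAM/TAMRA) tagged G-quadruplex (200 nM) in 60 mM potassium cacodylate, pH 7.4. The screen used 1 μM ligand; dose series used 1, 3, 5, 7 and 10 μM. ΔTm was taken against the Tm of the same oligonucleotide without ligand.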

Quadruplex DNA [2] = assay: Binding affinity to G-quadruplex c-MYC 5-FAM-TGGGGAGGGTGGGGAGGGTGGGGAAGG-TAMRA-3 (unknown origin) assessed as dissociation constant by fluorescence spectroscopy assay; type: nucleic-acid assay
Outline: (§2)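 Fluorimetric titration of ligand held at 1.0 μM with increasing concentrations of G4 or dsDNA until saturation. Change in ligand fluorescence intensity was fitted for Kd. Run in 100 mM Tris-KCl buffer, pH 7.4.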

Quadruplex DNA [3] = assay: Binding affinity to G-quadruplex c-KIT1 5-FAM-GGGAGGGCGCTGGGAGGAGGG-TAMRA-3 (unknown origin) assessed as increase in melting temperature by CD spectra analysis; type: nucleic-acid assay
Quadruplex DNA [4] = assay: Binding affinity to G-quadruplex c-MYC 5-FAM-TGGGGAGGGTGGGGAGGGTGGGGAAGG-TAMRA-3 (unknown origin) assessed as dissociation constant by measuring thermogram by isothermal titration calorimetry (ITC) assay; type: nucleic-acid assay
Outline: (§3)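 ITC of ligand binding to folded G4 in 100 mM Tris-KCl buffer, pH 7.4. Kd and stoichiometry were obtained from the isothermal heat curve and binding isotherm.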

Quadruplex DNA [5] = assay: Binding affinity to G-quadruplex c-KIT1 5-FAM-GGGAGGGCGCTGGGAGGAGGG-TAMRA-3 (unknown origin) assessed as dissociation constant by isothermal titration calorimetry (ITC) assay; type: nucleic-acid assay; outline: as §3
[6] = Reduction of BCL-2 oncogene expression in human K562 cells transfected with BCL-2 plasmid construct assessed as reduction in luciferase expression at 6 uM measured after 36 hrs by luciferase reporter assay; type: functional
Outline: (§4)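 K562 cells were transfected with luciferase plasmids carrying the c-KIT, c-MYC or BCL-2 promoter G4. They were then treated with ligand (3 and 6 μM or 5.5 and 11 μM), and relative luciferase expression was measured.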

[7] = Reduction of c-KIT protein expression in human K562 cells at 3 uM measured after 24 hrs by Western blotting analysis relative to control; type: functional
Outline: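 K562 cells were treated with ligand (3 and 6 μM or 5.5 and 11 μM). c-KIT protein was measured by Western blot with GAPDH as the housekeeping reference, relative to control.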

[8] = Reduction of c-MYC oncogene expression in human K562 cells transfected with c-MYC plasmid construct assessed as reduction in luciferase expression at 6 uM measured after 36 hrs by luciferase reporter assay; type: functional
Outline: (§5)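 Promoter luciferase reporter: K562 cells transfected with a c-MYC promoter G4-containing luciferase-expressing plasmid, then ligand-treated at two doses each (3 and 6 μM, or 5.5 and 11 μM); read-out as relative luciferase expression, reported as percent reduction.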

[9] = Reduction of c-MYC oncogene expression in human K562 cells transfected with c-MYC plasmid construct assessed as reduction in luciferase expression at 3 uM measured after 36 hrs by luciferase reporter assay; type: functional; outline: as §5
Calf thymus DNA = assay: Binding affinity to calf thymus ds DNA assessed as dissociation constant by fluorescence spectroscopy assay; type: nucleic-acid assay, Bos taurus; outline: as §2
Quadruplex DNA [10] = assay: Binding affinity to excessive G-quadruplex VEGF 5-FAM-CGGGGCGGGCCGGGGGCGGGGT-TAMRA-3 (unknown origin) assessed as fold increase in fluorescence intensity at 1 uM incubated for 1 hr in dark condition by fluorescence spectroscopy assay; type: nucleic-acid assay
Outline: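 Fluorimetric titration in 100 mM Tris-KCl buffer, pH 7.4. Ligand fixed at 1.0 μM and titrated with increasing concentrations of each G-quadruplex until fluorescence saturation. The fold increase in ligand fluorescence intensity was read, and Kd was derived from the titration plot.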

Quadruplex DNA [11] = assay: Stabilization of 5-FAM/3-TAMRA labelled G-quadruplex c-KIT1 5-FAM-GGGAGGGCGCTGGGAGGAGGG-TAMRA-3 (unknown origin) assessed as change in melting temperature incubated for 1 hr in dark condition by FRET-based melting assay; type: nucleic-acid assay; conditions: dose 1-10 µM; outline: as §1
Quadruplex DNA [12] = assay: Stabilization of G-quadruplex BCL2 5-FAM-AGGGGCGGGCGCGGGAGGAAGGGGGCGGGAGCGGGGCTG-TAMRA-3 (unknown origin) assessed as change in melting temperature at 1 uM incubated for 1 hr in dark condition by FRET-based melting assay; type: nucleic-acid assay
Outline: (§6)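 FRET melting of dual-fluorophore-tagged oligonucleotides (200 nM) in 60 mM potassium cacodylate buffer, pH 7.4, with ligand at 1 μM; ΔTm taken against the ligand-free oligonucleotide Tm as control.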

Quadruplex DNA [13] = assay: Binding affinity to G-quadruplex h-TELO 5-FAM-TTGGGTTAGGGTTAGGGTTAGGGA-TAMRA-3 (unknown origin) assessed as dissociation constant by measuring thermogram by isothermal titration calorimetry (ITC) assay; type: nucleic-acid assay; outline: as §3
Quadruplex DNA [14] = assay: Stabilization of G-quadruplex VEGF 5-FAM-CGGGGCGGGCCGGGGGCGGGGT-TAMRA-3 (unknown origin) assessed as change in melting temperature at 1 uM incubated for 1 hr in dark condition by FRET-based melting assay; type: nucleic-acid assay; outline: as §6
Quadruplex DNA [15] = assay: Binding affinity to G-quadruplex VEGF 5-FAM-CGGGGCGGGCCGGGGGCGGGGT-TAMRA-3 (unknown origin) assessed as dissociation constant by measuring thermogram by isothermal titration calorimetry (ITC) assay; type: nucleic-acid assay; outline: as §3
Quadruplex DNA [16] = assay: Stabilization of G-quadruplex c-KIT2 5-FAM-GGGCGGGCGCGAGGGAGGGG-TAMRA-3 (unknown origin) assessed as change in melting temperature at 1 uM incubated for 1 hr in dark condition by FRET-based melting assay; type: nucleic-acid assay; outline: as §6
K562 [17] = assay: Induction of apoptosis in human K562 cells assessed as apoptosis incubated for 24 hrs by FITC-Annexin V and PI based flow cytometry; type: functional, cell-based
Outline: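 K562 cells were treated with ligand (3 and 6 μM or 5.5 and 11 μM) and dual-stained with annexin V and PI. Early and late apoptotic populations were quantified by flow cytometry dot plot analysis.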

[18] = Reduction of c-KIT oncogene expression in human K562 cells transfected with c-KIT plasmid construct assessed as reduction in luciferase expression at 3 uM measured after 36 hrs by luciferase reporter assay; type: functional; outline: as §4
Quadruplex DNA [19] = assay: Stabilization of G-quadruplex c-MYC 5-FAM-TGGGGAGGGTGGGGAGGGTGGGGAAGG-TAMRA- 3 (unknown origin) assessed as change in melting temperature at 10 uM incubated for 1 hr in dark condition by FRET-based melting assay; type: nucleic-acid assay; outline: as §1
K562 [20] = assay: Attenuation of proto-oncogene expression in human c-KIT-positive K562 cells assessed as reduction in c-MYC oncogene expression at 6 uM measured after 24 hrs by qRT-PCR analysis relative to control; type: functional
Outline: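 K562 cells treated 24 h at two doses per ligand (3 and 6 μM, 5.5 and 11 μM; positive control 2 and 4 μM). c-KIT, c-MYC and BCL-2 mRNA measured by qRT-PCR and normalized to housekeeping gene 18s, relative to untreated control.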

CN(C)CCCNC(=O)c1ccc(-n2cc(-c3ccc4[nH]c5ccccc5c4c3)nn2)cc1
ΔTm (Quadruplex DNA [1]): 26.5 °C
Kd (Quadruplex DNA [2]): 2.7 µM
ΔTm (Quadruplex DNA [3]): 16 °C
Kd (Quadruplex DNA [4]): 6.2 µM
Kd (Quadruplex DNA [5]): 1.6 µM
inhibition at 6 µM [6]: 15.8%
inhibition at 3 µM [7]: 23.3%
inhibition at 6 µM [8]: 12.3%
inhibition at 3 µM [9]: 6%
Kd (Calf thymus DNA): 4 µM
fold change (FC) (Quadruplex DNA [10]): 2.1
Activity (Quadruplex DNA [11]): Dose-Dependent Effect
ΔTm (Quadruplex DNA [12]): 2.2 °C
Kd (Quadruplex DNA [13]): 17.4 µM
ΔTm (Quadruplex DNA [14]): 3.5 °C
Kd (Quadruplex DNA [15]): 15.9 µM
ΔTm (Quadruplex DNA [16]): 9.9 °C
Activity (K562 [17]): Dose-Dependent Effect
inhibition at 3 µM [18]: 22%
ΔTm (Quadruplex DNA [19]): 17.3 °C
inhibition at 6 µM (K562 [20]): 19%

— ChEMBL document CHEMBL5344453, “Selective Recognition of c-KIT 1 G-Quadruplex by Structural Tuning of Heteroaromatic Scaffolds and Side Chains” (ACS Med Chem Lett, 2024)
